Results pooled from the literature.
Each line is one published result; the experiments were not run side by side.
Cell line: A549
Observed: cell growth or viability

Compound	test	setting	measurement	result
CCCCCCCCCCCCCCCC(=O)O	MTS	24 h	IC50	145 µM
CCOC(=O)C1CCN(C(=O)c2ccc(N(CC)Cc3cnc4nc(N)nc(N)c4n3)cc2)CC1	ATP luminescence		GI50	4.38 µM
O=C(O)c1ccc2c(c1)C(=O)OC21c2ccc(O)cc2Oc2cc(O)ccc21	CCK-8	48 h	CC50	> 200 µM
C=C(C)C(CC=C(C)C)Cc1c(O)cc(OC)c2c1O[C@H](c1ccc(O)cc1O)CC2=O (single isomer, unassigned; (-))	MTT		IC50	50.5 µM
O=C(O)CCCCC#CCCCCCCCCCc1ccccc1	MTS	24 h	IC50	18 µM
COc1cc2oc(-c3ccc(O)cc3O)c(CC=C(C)C)c(=O)c2c(O)c1/C=C/C(C)C	crystal violet	72 h	CC50	38 µM
CC(C)=CCc1c(O)c(CC=C(C)C)c2occ(-c3ccc(O)cc3)c(=O)c2c1O	MTT	100 µg/mL	viability	121%
CN(Cc1cnc2nc(N)nc(N)c2n1)c1ccc(C(=O)N2CCCCC2)cc1	ATP luminescence		GI50	34.9 µM
O=C1OC2(c3cc(Cl)c(O)cc3Oc3cc(O)c(Cl)cc32)c2ccccc21	CCK-8	48 h	CC50	> 200 µM
CCCCCCCCCC#CCCCCC(=O)O	MTS	24 h	IC50	16 µM
C=C(C)[C@H](CC=C(C)C)Cc1c(O)cc(OC)c(C(=O)/C=C/c2ccc(O)cc2O)c1O	MTT		IC50	57.1 µM
O=C1OC2(c3ccccc31)c1cc(Br)c(O)c(Br)c1Oc1c2cc(Br)c(O)c1Br	CCK-8	48 h	CC50	> 200 µM
CC(=O)O[C@H]1C(=O)[C@@]2(C)[C@H]([C@H](OC(=O)c3ccccc3)[C@]3(O)C[C@H](OC(=O)[C@H](O)[C@@H](NC(=O)c4ccccc4)c4ccccc4)C(C)=C1C3(C)C)[C@]1(OC(C)=O)CO[C@@H]1C[C@@H]2O	MTT	48 h	IC50	0.45 µM
Nc1nc(N)c2nc(CNc3ccc(C(=O)NCCc4ccccc4)cc3)cnc2n1	ATP luminescence		GI50	38.8 µM
O=C1OC2(c3ccccc31)c1ccc(O)c(Br)c1Oc1c2ccc(O)c1Br	CCK-8	48 h	CC50	> 200 µM
